Results published in ChEMBL document CHEMBL1128413, “The serotonin 5-HT4 receptor. 1. Design of a new class of agonists and receptor map of the agonist recognition site” (J Med Chem, 1995).

Columns and labels:
[1] = target: 5-hydroxytryptamine receptor 4 (Cavia porcellus) (UniProt O70528); assay: 5-hydroxytryptamine 4 receptor agonist activity in the guinea pig ileum assay; assay type: functional, tissue-based
Summary of the method: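 Guinea pig ileum longitudinal muscle strips in tyrode solution with 0.1 μM methysergide. Twitch contractions (2–3 s) evoked by field stimulation with square-wave pulses (0.1 Hz, 2 ms) via platinum electrodes. Once a stable submaximal response is reached, noncumulative concentration–response curves are built for enhancement of twitch. Readouts are pD2 and efficacy relative to 5-HT.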

[2] = target: D(1A) dopamine receptor (Bos taurus) (UniProt Q95136); settings: Striatum
Chain of D(1A) dopamine receptor (Bos taurus) (Q95136 whole entry): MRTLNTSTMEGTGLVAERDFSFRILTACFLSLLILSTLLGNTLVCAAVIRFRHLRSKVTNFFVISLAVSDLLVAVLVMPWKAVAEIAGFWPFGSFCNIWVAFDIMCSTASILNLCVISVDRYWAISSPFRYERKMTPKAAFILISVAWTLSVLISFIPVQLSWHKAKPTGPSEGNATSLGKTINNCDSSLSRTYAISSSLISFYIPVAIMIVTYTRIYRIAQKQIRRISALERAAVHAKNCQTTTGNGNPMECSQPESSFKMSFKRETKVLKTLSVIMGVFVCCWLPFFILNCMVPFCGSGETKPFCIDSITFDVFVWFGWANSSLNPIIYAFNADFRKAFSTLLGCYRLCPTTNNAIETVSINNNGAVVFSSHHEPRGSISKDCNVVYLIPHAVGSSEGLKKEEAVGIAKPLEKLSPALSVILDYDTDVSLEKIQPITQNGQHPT

[3] = target: T1, Serotonin 3 receptor (5HT3) (Mus musculus) (UniProt Q9JHJ5+P23979)
[4] = target: D(2) dopamine receptor (Bos taurus) (UniProt P20288); assay: Binding affinity was evaluated by Dopamine receptor D2 binding in the calf striatum by displacing spiperone; assay type: tissue-based
Chain of D(2) dopamine receptor (Bos taurus) (P20288 whole entry): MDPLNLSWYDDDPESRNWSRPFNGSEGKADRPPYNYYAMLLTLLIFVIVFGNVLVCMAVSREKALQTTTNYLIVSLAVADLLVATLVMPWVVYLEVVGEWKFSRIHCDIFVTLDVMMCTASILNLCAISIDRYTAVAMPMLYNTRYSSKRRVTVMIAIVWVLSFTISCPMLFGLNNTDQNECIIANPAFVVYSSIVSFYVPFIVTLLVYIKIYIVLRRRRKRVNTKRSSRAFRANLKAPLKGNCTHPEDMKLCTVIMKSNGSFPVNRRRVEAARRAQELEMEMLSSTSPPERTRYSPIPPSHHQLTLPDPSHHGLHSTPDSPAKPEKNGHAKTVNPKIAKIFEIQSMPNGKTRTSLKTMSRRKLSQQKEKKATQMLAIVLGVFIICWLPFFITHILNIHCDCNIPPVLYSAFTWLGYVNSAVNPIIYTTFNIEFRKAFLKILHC
Summary of the method: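 Radioligand displacement with [3H]spiperone on calf striatum membranes; Ki reported.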

[5] = target: T2, Alpha-1A adrenergic receptor (Bos taurus) (UniProt P18130); assay: Binding affinity was evaluated by Alpha-1 adrenergic receptor in calf cortex by displacing prazosin
T2 sequence (whole entry): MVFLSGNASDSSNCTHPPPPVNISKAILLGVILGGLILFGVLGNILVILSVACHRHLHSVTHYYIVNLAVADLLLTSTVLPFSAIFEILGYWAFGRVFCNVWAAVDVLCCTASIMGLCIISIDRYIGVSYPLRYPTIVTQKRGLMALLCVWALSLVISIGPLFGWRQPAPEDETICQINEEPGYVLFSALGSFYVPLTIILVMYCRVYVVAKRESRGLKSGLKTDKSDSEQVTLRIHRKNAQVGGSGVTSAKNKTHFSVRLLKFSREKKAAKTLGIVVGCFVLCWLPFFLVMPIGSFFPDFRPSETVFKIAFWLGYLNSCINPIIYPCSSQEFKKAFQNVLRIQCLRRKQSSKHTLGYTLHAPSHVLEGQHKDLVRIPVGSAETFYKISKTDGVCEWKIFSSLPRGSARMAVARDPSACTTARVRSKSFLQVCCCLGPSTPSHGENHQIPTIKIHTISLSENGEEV
Summary of the method: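 Radioligand displacement with [3H]prazosin on calf cortex membranes; Ki reported.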

[6] = target: 5-hydroxytryptamine receptor 2A (Rattus norvegicus) (UniProt P14842); assay: Binding affinity was evaluated by 5-hydroxytryptamine 2A receptor […] in the rat cortex by displacing ketanserin
Chain of 5-hydroxytryptamine receptor 2A (Rattus norvegicus) (P14842 whole entry): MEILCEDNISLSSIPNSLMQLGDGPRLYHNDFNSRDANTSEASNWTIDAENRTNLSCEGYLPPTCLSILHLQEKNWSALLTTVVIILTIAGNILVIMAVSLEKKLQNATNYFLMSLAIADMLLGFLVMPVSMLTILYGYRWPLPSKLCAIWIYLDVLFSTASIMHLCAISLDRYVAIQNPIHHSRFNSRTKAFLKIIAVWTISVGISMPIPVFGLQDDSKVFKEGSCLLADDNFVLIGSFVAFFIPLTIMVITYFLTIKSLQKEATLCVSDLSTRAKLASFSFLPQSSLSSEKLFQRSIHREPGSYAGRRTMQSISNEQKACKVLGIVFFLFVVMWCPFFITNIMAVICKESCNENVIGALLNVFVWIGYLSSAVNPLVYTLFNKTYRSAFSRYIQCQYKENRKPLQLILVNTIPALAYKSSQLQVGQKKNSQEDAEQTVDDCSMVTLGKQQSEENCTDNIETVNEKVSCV
Summary of the method: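 Radioligand displacement with [3H]ketanserin on rat cortex membranes; Ki reported.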

[7] = target: 5-hydroxytryptamine receptor 4 (Cavia porcellus) (UniProt O70528); assay: Compound was evaluated for the relative potency with respect to serotonin against 5-hydroxytryptamine 4 receptor; assay type: functional
[8] = target: T3, Serotonin 3 receptor (5HT3) (Mus musculus, UniProt Q9JHJ5+P23979); assay: Compound was evaluated for the binding affinity at 5- HT3 receptor subtype; assay type: protein assay
T3 sequence (Q9JHJ5 whole entry): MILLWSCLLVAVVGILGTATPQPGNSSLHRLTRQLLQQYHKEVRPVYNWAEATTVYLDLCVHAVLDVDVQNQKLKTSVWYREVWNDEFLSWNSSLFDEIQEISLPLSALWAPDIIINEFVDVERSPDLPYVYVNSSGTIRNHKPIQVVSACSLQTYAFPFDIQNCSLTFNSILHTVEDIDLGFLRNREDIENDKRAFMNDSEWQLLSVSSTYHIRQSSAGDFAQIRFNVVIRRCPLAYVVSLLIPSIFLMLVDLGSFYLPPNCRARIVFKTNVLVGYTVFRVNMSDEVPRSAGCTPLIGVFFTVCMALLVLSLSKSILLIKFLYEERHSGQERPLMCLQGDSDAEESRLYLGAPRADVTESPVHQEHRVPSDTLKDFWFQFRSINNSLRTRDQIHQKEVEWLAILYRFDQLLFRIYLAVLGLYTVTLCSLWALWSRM
T3 sequence (P23979 whole entry): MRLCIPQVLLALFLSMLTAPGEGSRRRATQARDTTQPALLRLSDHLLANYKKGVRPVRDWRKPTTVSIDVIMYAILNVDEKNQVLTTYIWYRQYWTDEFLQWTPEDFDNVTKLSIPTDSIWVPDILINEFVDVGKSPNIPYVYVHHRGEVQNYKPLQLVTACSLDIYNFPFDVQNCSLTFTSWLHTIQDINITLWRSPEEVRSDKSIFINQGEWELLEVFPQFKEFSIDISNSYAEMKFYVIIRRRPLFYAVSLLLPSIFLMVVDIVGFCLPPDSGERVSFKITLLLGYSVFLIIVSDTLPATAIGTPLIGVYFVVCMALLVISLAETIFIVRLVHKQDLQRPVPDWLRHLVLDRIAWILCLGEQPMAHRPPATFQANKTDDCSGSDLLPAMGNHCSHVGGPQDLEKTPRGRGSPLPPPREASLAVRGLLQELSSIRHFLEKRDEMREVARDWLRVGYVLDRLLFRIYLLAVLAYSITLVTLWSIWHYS
Summary of the method: (§1)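 Radioligand binding to native tissue membranes. Each receptor used its own tissue and [³H]radioligand: 5-HT2A in rat cortex with [³H]ketanserin, 5-HT3 in mouse N1E-115 cells with [³H]tropisetron, α1 in calf cortex with [³H]prazosin, and D2 in calf striatum with [³H]spiperone. Affinity is reported as Ki.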

[9] = target: D(2) dopamine receptor (Bos taurus, UniProt P20288); assay: Compound was evaluated for the binding affinity at Dopamine receptor D2; summary of the method: as §1
Chain of D(2) dopamine receptor (P20288 whole entry): as the sequence (P20288 whole entry) above

[10] = target: T1, Serotonin 3 receptor (5HT3) (Mus musculus); remark: listed apart in the source
[11] = tested on: 5-HT1A receptor (Sus scrofa); assay: Binding affinity was evaluated by 5-hydroxytryptamine 1A receptor […] in the pig cortex by displacing 8-OH-DPAT
[12] = target: Serotonin 3 (5-HT3) receptor (Homo sapiens) (UniProt P46098+A5X5Y0+O95264+Q70Z44+Q8WXA8); assay: 5-hydroxytryptamine 3 receptor agonism in the guinea pig ileum by functional 5-HT3 receptor assay; assay type: tissue-based; settings: Cavia porcellus, target entry is the homologue from another species
Summary of the method: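 Guinea pig ileum in tyrode solution containing 0.1 μM methysergide. 5-HT3 receptor-mediated contractions recorded isotonically; concentration–response curves built noncumulatively.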

[13] = target: D(1A) dopamine receptor (Bos taurus) (UniProt Q95136); assay: Binding affinity was evaluated by dopamine receptor D1 […] in the calf striatum by displacing SCH 23390; assay type: tissue-based
Summary of the method: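 Radioligand displacement with [3H]SCH 23390 on calf striatum membranes; Ki reported.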

Chain of 5-hydroxytryptamine receptor 4 (Cavia porcellus) (O70528 whole entry): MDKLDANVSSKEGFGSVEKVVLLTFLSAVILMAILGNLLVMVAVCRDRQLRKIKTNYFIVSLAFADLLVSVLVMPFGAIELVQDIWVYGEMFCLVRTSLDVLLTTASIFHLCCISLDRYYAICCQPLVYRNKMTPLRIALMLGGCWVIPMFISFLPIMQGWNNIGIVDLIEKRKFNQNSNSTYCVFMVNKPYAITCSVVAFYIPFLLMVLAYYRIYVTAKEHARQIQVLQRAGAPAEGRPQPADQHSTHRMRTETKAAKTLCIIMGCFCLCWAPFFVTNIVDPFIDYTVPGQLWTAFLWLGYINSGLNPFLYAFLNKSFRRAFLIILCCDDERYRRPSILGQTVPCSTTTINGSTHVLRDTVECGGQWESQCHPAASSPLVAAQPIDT

| SMILES | pD2 [1] | pKD [2] | pKD [3] | pKD [4] | pKD [5] | pKD [6] | Potency relative to serotonin [7] | Ki [8] | Ki [9] | pKD [10] | pKD [11] | pD2 [12] | pKD [13] |
| --- | --- | --- | --- | --- | --- | --- | --- | --- | --- | --- | --- | --- | --- |
| COc1cc(N)c(Cl)cc1C(=O)N[C@H]1CN2CCC1CC2 | 6.8 | < 5 | 9.5 | < 5 | < 5 | < 5 | 1.9 |  |  |  |  |  |  |
| CCN(CC)CCNC(=O)c1cc(Cl)c(N)cc1OC [METOCLOPRAMIDE] | 5.6 | < 5 |  | 7.1 | < 5 | 5.4 | 1 | 200 nM | 80 nM | 6.7 |  |  |  |
| N=C(N)N/N=C/c1c[nH]c2ccc(O)cc12 | 8.8 |  |  | < 5 | < 5.5 | 6.6 | 1.5 |  |  |  | 7.2 | < 5 | 5.4 |
| COc1cc(N)c(Cl)cc1C(=O)N[C@H]1CCN(CCCOc2ccc(F)cc2)C[C@H]1OC | 6 | 5.2 | 7.2 | 6.5 |  |  | 0.7 |  |  |  |  |  |  |
| NCCc1c[nH]c2ccc(O)cc12 | 8.4 |  |  |  |  |  | 1 |  |  |  |  |  |  |
